{"data": "Assay results gathered from unrelated publications", "note": "Each line is one published result; the experiments were not run side by side."}
{"Structure (SMILES)": "CC[C@@]1(O)C(=O)OCc2c1cc1n(c2=O)Cc2cc3ccccc3nc2-1", "tested on": "HepG2", "test": "cell growth or viability, MTT", "setting": "48 h", "measurement": "IC50", "result": "10.1 µM"}
{"Structure (SMILES)": "Cn1c([N+](=O)[O-])cnc1COc1ccc2nc3ccc(=O)cc-3oc2c1", "tested on": "Mycobacterium tuberculosis", "test": "microbial growth", "setting": "7 days", "measurement": "MIC90", "result": "> 256 µM"}
{"Structure (SMILES)": "CCOC(=O)C1=C(C)N(C(C)=O)C(=O)NC1c1cn(-c2ccccc2)nc1-c1ccccc1 (stereo not shown)", "tested on": "Mycobacterium tuberculosis", "test": "microbial growth, resazurin", "test system": "H37RV", "measurement": "MIC", "result": "56.2 µM"}
{"Structure (SMILES)": "N.N.[Cl][Pt][Cl]", "tested on": "A-431", "test": "cell growth or viability, MTT", "setting": "72 h", "measurement": "IC50", "result": "2.1 µM"}
{"Structure (SMILES)": "COc1c(N2CC3CCCN(C(=O)OC(C)(C)C)C3C2)c(F)cc2c(=O)c(C(=O)OCc3cnc([N+](=O)[O-])s3)cn(C3CC3)c12 (stereo not shown)", "tested on": "Mycobacterium tuberculosis", "test": "microbial growth", "test system": "H37RV", "measurement": "MIC", "result": "> 8 µM"}
{"Structure (SMILES)": "Cc1sc2c(c1C)C(c1ccc(Cl)cc1)=N[C@@H](CC(=O)OC(C)(C)C)c1nnc(C)n1-2", "tested on": "Ramos", "test": "cell growth or viability, ATP luminescence", "setting": "72 h", "measurement": "IC50", "result": "0.545 µM"}
{"Structure (SMILES)": "C1N2CN3CN1CP(C2)C3.Cc1cc(C)n(C(C(=O)OC(C)C)n2nc(C)cc2C)n1.F[P-](F)(F)(F)(F)F.[Cu+]", "tested on": "A-431", "test": "cell growth or viability, MTT", "setting": "72 h", "measurement": "IC50", "result": "11.3 µM"}
{"Structure (SMILES)": "COc1cccc(/C=N/N2C(=O)c3ccccc3NC2c2cccc(OC)c2O)c1O (stereo not shown)", "tested on": "Mycobacterium tuberculosis", "test": "microbial growth", "test system": "ATCC25177 H37RA", "setting": "14 days", "measurement": "MIC", "result": "> 128 µg/mL"}
{"Structure (SMILES)": "Cc1cc(C(=O)O)ccc1-c1c2ccc(=O)cc-2oc2cc(OCc3ccc([N+](=O)[O-])o3)ccc12", "tested on": "Mycobacterium tuberculosis", "test": "microbial growth", "setting": "7 days", "measurement": "MIC90", "result": "240 µM"}
{"Structure (SMILES)": "CCOC(=O)C1=C(C)NC(=O)NC1c1cn(-c2ccccc2)nc1-c1ccccc1 (stereo not shown)", "tested on": "Mycobacterium tuberculosis", "test": "microbial growth, resazurin", "test system": "H37RV", "measurement": "MIC", "result": "62.1 µM"}
{"Structure (SMILES)": "Cn1c(COc2ccc3nc4ccc(=O)cc-4oc3c2)cnc1[N+](=O)[O-]", "tested on": "Mycobacterium tuberculosis", "test": "microbial growth", "setting": "7 days", "measurement": "MIC90", "result": "> 256 µM"}
{"Structure (SMILES)": "CCOC(=O)C1=C(C)NC(=NN)NC1c1ccc(F)cc1 (stereo not shown)", "tested on": "Mycobacterium tuberculosis", "test": "microbial growth, resazurin", "test system": "H37RV", "measurement": "MIC", "result": "85.5 µM"}
{"Structure (SMILES)": "NNC(=O)c1ccncc1", "tested on": "Mycobacterium tuberculosis", "test": "microbial growth", "test system": "ATCC25177 H37RA", "setting": "14 days", "measurement": "MIC", "result": "8 µg/mL"}
